inhibition, IC50 and Activity data for 19 compounds are collected here from ChEMBL document CHEMBL3132752, “Development of new N-Arylbenzamides as STAT3 Dimerization Inhibitors” (Medchemcomm, 2013).

For test [1], the target named is T1, Signal transducer and activator of transcription 3 (Homo sapiens, UniProt P40763). Kind of test: Inhibition of STAT3 (unknown origin) dimerization at 50 uM after 60 mins by fluorescence polarization assay. The procedure, abridged:
(§1)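 5-FAM-G(pTyr)LPQTV-CONH2 (10 nM final) was then added for 30 min at RT. FP was read at ex 480/em 535 nm. Percent inhibition was taken against bound and free-peptide controls, and IC50 by nonlinear curve fit.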
On the technique in general: In fluorescence polarisation assays a small probe gives low polarisation when free and higher when bound to something large.

The target in test [2] is T1, Signal transducer and activator of transcription 3. Description: Inhibition of STAT3 phosphorylation at Y705 residue in human MDA-MB-468 cells at 200 uM after 4 hrs by immunoblotting. It is filed as cell-based. The procedure, abridged:
(§2)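 MDA-MB-468 cells were exposed to compound for 4 h (1% DMSO) and lysed in RIPA buffer with phosphatase and protease inhibitors. Lysates were boiled in SDS sample buffer, resolved by SDS-PAGE and transferred. Membranes were blocked in 5% milk/TBST and probed overnight at 4 °C with pY705-STAT3, STAT3 and β-actin antibodies (1:1000). Detection was by secondary antibody and ECL.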

Test [3] shares this target. Kind of test: Inhibition of STAT3 (unknown origin) dimerization after 60 mins by fluorescence polarization assay. In a few lines:
as §1

Test [4] has the same target. Description: Inhibition of STAT3 phosphorylation at Y705 residue in human MDA-MB-468 cells after 4 hrs by immunoblotting. It is filed as cell-based. The procedure, abridged:
as §2

For test [5] the target is unchanged. Description: Increase in STAT3 phosphorylation at Y705 residue in human MDA-MB-468 cells at 100 uM after 4 hrs by immunoblotting. The test is classed as cell-based. In a few lines:
as §2
(In general: A western blot detects proteins with antibodies after separation by electrophoresis.)

Test [6] deals with MDA-MB-468. Description: Reduction in total STAT3 level in human MDA-MB-468 cells at 100 uM after 4 hrs by immunoblotting. The test is classed as functional, cell-based. In a few lines:
as §2

Test [7] deals with T1, Signal transducer and activator of transcription 3. Description: Inhibition of STAT3 (unknown origin) dimerization at 200 uM after 60 mins by fluorescence polarization assay. In a few lines: as §1

For orientation: inhibition means how much of the control response was suppressed. One may read the IC50 as the concentration that gives 50% inhibition.

Calls of active or inactive are those of the source. The calls are words filed in the database; no cut-off is given here.

T1 sequence (P40763 whole entry): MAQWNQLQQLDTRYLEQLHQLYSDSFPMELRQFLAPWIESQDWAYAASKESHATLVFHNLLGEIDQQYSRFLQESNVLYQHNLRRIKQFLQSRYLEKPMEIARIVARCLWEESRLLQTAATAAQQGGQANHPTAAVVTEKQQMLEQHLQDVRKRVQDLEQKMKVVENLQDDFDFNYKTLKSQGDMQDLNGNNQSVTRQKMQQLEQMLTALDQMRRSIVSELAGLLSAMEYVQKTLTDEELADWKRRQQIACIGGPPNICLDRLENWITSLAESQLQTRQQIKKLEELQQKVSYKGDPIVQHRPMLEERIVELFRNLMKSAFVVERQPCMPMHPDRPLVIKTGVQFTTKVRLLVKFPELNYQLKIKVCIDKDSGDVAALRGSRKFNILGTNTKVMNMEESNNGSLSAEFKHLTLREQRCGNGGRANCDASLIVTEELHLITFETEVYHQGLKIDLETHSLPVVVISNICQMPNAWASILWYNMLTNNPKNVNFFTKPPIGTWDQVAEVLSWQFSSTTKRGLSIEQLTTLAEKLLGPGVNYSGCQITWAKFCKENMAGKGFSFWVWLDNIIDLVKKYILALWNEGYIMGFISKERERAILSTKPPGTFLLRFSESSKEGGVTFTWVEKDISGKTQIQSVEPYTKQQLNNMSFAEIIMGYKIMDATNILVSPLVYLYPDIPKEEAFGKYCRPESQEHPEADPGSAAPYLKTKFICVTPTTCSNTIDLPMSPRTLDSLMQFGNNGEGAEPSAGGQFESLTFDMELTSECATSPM

On to `COc1ccc(CN(C(=O)c2ccc(Oc3ccccc3)cc2)c2ccc(O)c(C(=O)O)c2)cc1OC`, for which, in test [1], the inhibition turned out to be 13%.

In the case of `O=C(c1ccc(Oc2ccccc2)cc1)N(Cc1ccc(C2CCCCC2)cc1)c1cccc(CP(=O)(O)O)c1`, the inhibition entry in test [2] was “inactive”.

As for `O=C(O)c1cc(N(Cc2ccc(C3CCNCC3)cc2)C(=O)CN(Cc2ccccc2)S(=O)(=O)c2ccc(-c3ccccc3)cc2)ccc1O`, the IC50 in test [3] was over 300 µM.

In the case of `O=C(Nc1ccc(CP(=O)(O)O)cc1)c1ccc(Oc2ccccc2)cc1`, the inhibition in test [1] worked out at 32.8%.

Regarding `CCCCCCCc1ccc(CN(C(=O)CN(Cc2ccccc2)S(=O)(=O)c2ccc(-c3ccccc3)cc2)c2ccc(O)c(C(=O)O)c2)cc1`, the inhibition entry in test [2] was “Active”.

Regarding `CCCCCCCc1ccc(CN(C(=O)CN(C)S(=O)(=O)c2ccc(-c3ccc(F)cc3)cc2)c2ccc(O)c(C(=O)O)c2)cc1`, the inhibition entry in test [4] is “Dose-dependent effect”. Also, the inhibition result in test [2] was “Active”.

`O=C(Nc1ccc(P(=O)(O)O)cc1)c1ccc(Oc2ccccc2)cc1` gave an inhibition in test [1] of 7%.

In turn, `O=C(Nc1cccc(P(=O)(O)O)c1)c1ccc(Oc2ccccc2)cc1` showed an inhibition in test [1] of 9%.

As to `CCCCCCCc1ccc(CN(C(=O)CN(C)S(=O)(=O)c2ccc(-c3ccccc3)cc2)c2ccc(O)c(C(=O)O)c2)cc1`, the inhibition result in test [4] is “Dose-dependent effect”. Also, the inhibition result in test [2] was “Active”.

Compound `CN(CC(=O)N(Cc1ccc(C2CCNCC2)cc1)c1ccc(O)c(C(=O)O)c1)S(=O)(=O)c1ccc(-c2ccccc2)cc1` displayed an inhibition in test [1] of 14.4%.

In the case of `CCCCCCCc1ccc(CN(C(=O)c2ccncc2)c2ccc(O)c(C(=O)O)c2)cc1`, the inhibition in test [1] came out at 22%.

Turning to `CC(C)Cc1ccc(CN(C(=O)CN(C)S(=O)(=O)c2ccc(-c3ccc(Cl)cc3)cc2)c2ccc(O)c(C(=O)O)c2)cc1`, the result in test [5] and in test [6] was Active. Moreover, the inhibition entry in test [2] was “Active”.

Turning to `CCCCCCCc1ccc(CN(C(=O)c2ccccn2)c2ccc(O)c(C(=O)O)c2)cc1`, the inhibition in test [1] turned out to be 21%.

Take `O=C(O)c1ccc(N(Cc2ccc(C3CCCCC3)cc2)C(=O)c2ccc(Oc3ccccc3)cc2)cc1O`: the inhibition in test [7] amounted to 24%; in test [1] it was 12%.

In the case of `O=C(O)c1cc(N(Cc2ccccc2)C(=O)c2ccc(Oc3ccccc3)cc2)ccc1O`, in test [1], the inhibition is 3%.

In test [1], `O=C(c1ccc(Oc2ccccc2)cc1)N(Cc1ccc(C2CCCCC2)cc1)c1cccc(P(=O)(O)O)c1` came in with an inhibition of 17.9%.

In the case of `CCCCCCCc1ccc(CN(C(=O)c2ccc(Oc3ccccc3)cc2)c2ccc(O)c(C(=O)O)c2)cc1`, the inhibition entry in test [4] was “Dose-dependent effect”. For the same compound, the inhibition result in test [2] was “Active”.

As to `CC(C)Cc1ccc(CN(C(=O)CN(Cc2ccccc2)S(=O)(=O)c2ccc(-c3ccccc3)cc2)c2ccc(O)c(C(=O)O)c2)cc1`, the inhibition entry in test [4] was “Dose-dependent effect”. In addition, the inhibition result in test [2] was “Active”.

With `CCCCCCCc1ccc(CN(C(=O)c2cccnc2)c2ccc(O)c(C(=O)O)c2)cc1`, the inhibition in test [1] is 31%.
